Published values from different studies.
Protocols differ between the studies behind these lines.
Target: Phosphatidylinositol 4,5-bisphosphate 3-kinase catalytic subunit beta isoform (PIK3CB, Homo sapiens, UniProt P42338)

test	conditions	remaining binding [%]	Compound
binding, competition with immobilised ligand	1 µM	100	COc1cnc(Nc2cccc(S(N)(=O)=O)c2)nc1N1CCN(c2ccccc2)C(=O)C1
cell-free assay, competition with immobilised ligand	0.1 µM	59	C[C@@H]1CN(c2cc(-c3n[nH]c4ccc(OC5(C)CC5)cc34)ncn2)C[C@H](C)O1
binding, competition with immobilised ligand	1 µM	100	O=C(Nc1c[nH]nc1C(=O)NC1CCNCC1)c1cc(F)cc(F)c1
binding	1 µM	100	N[C@H]1CCN(c2nccc(-c3cnn4ncccc34)n2)C1
binding, competition with immobilised ligand	1 µM	100	CNC(=O)[C@@H]1CC[C@@H](n2c(-c3ccc4cnccc4c3)nc3ccc(C(=O)NCc4cccc(C(N)=O)c4)cc32)C1
binding, competition with immobilised ligand	1 µM	100	O=C(NCCCN1CCOCC1)c1ccc(Nc2nccc(-c3cc4ccccc4s3)n2)cc1
cell-free assay, competition with immobilised ligand	0.1 µM	100	Nc1c(C(=O)NCc2ccc(C(=O)NCCCC3CCCCC3)cc2)cnn1-c1ccccc1
binding, competition with immobilised ligand	1 µM	0.05	C=CC(=O)N1CCC(C(=O)NCC(=O)N2CCN(c3nc(-c4cnc(N)nc4C(F)F)nc(N4CCOCC4)n3)CC2)CC1
binding	1 µM	65	C[C@H]1CCN(c2nccc(-c3cnn4ncccc34)n2)C1
cell-free assay, competition with immobilised ligand	1 µM	100	CS(=O)(=O)c1cc(C2(NC(=O)c3cncc4c3cnn4-c3ccc(F)cc3)CC2)ccn1
binding, competition with immobilised ligand	0.1 µM	99	C[C@@H](c1ccc(-n2cnc3c(N)ncnc32)cc1)N1CCc2nn(C)c(Cc3ccccc3)c2C1=O
cell-free assay, competition with immobilised ligand	1 µM	100	COc1cc(-c2cn(C3CCc4ccccc4N(CC(F)(F)F)C3=O)nn2)ccc1-n1ccc(C)n1 (centres unmarked)
binding	1 µM	100	CN(CCCC(F)(F)F)c1nccc(-c2cnn3ncccc23)n1
cell-free assay, competition with immobilised ligand	1 µM	89	CNCc1ccccc1-c1csc([C@H](C)Nc2nc(C)nc3cc(OC)c(OC)cc23)c1
binding	1 µM	100	F[C@@H]1CCN(c2nccc(-c3cnn4ncccc34)n2)C1
binding, competition with immobilised ligand	1 µM	99	O=C(NCCCN1CCOCC1)c1ccc(Nc2ncc(Cl)c(-c3ccc(Cl)s3)n2)cc1
binding, competition with immobilised ligand	10 µM	100	c1cncc(-c2cccc(Nc3nccc(NC4CCCCC4)n3)c2)c1
cell-free assay, competition with immobilised ligand	1 µM	100	CN(c1ccnc(CNc2nc(Nc3ccc4c(c3)CC(=O)N4)ncc2C(F)(F)F)n1)S(C)(=O)=O
binding, competition with immobilised ligand	1 µM	100	O=C(c1ccc(Nc2ncc(Cl)c(-c3cc4ccccc4s3)n2)cc1)N1CCC(N2CCCC2)CC1
binding	1 µM	74	Cc1cnn2ncc(-c3ccnc(N(C)C)n3)c2c1
